# Hep lipid drop – hepatic lipid droplet formation modulation; inhibition, % at 6.5 µM; AML12 mouse hepatocytes, oleate lipid droplets, BODIPY imaging; 240,000 tested, 0.4% active;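 active = lipid droplet intensity inhibited by at least 50%, with more than 500 cells counted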
#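 Assay system: AML12 mouse liver cells | Compound: 6.5 µM single-point dosing | Schedule: Overnight exposure | Technique: Fluorescence imaging, 20x objective, two fields per well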
# MEKK2mut PB1 HTS – signal of MEK5 binding to mutant human MEKK2 PB1 domain. 290,000 tested, 0.35% active. percent response, % at 10 µM. bead flow cytometry, Alexa488-MEK5 binding to MEKK2 mutant. AID 1530; in the data active = percent response above about 24%, passing the limit was not always enough
# MEKK3 PB1 HTS – modulators (inhibitors or enhancers) of MEK5 binding to human MEKK3 PB1 domain | Q99759 | bead-based flow cytometry, Alexa488-MEK5 binding to MEKK3; actives lie on both sides; 0 = blocked by unlabeled MEK5, 100 = vehicle | binding response (% of control), % at 10 µM | 290,000 tested, 1.4% active | AID 1529;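 active = binding response more than 3 SD above or below the average of its plate-row segment, actives on both sides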;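 note: Alexa488 bead fluorescence after subtracting the streptavidin-only scavenger bead signal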
# Target sequence (Q99759 whole entry, looked up, the tested form may be a part): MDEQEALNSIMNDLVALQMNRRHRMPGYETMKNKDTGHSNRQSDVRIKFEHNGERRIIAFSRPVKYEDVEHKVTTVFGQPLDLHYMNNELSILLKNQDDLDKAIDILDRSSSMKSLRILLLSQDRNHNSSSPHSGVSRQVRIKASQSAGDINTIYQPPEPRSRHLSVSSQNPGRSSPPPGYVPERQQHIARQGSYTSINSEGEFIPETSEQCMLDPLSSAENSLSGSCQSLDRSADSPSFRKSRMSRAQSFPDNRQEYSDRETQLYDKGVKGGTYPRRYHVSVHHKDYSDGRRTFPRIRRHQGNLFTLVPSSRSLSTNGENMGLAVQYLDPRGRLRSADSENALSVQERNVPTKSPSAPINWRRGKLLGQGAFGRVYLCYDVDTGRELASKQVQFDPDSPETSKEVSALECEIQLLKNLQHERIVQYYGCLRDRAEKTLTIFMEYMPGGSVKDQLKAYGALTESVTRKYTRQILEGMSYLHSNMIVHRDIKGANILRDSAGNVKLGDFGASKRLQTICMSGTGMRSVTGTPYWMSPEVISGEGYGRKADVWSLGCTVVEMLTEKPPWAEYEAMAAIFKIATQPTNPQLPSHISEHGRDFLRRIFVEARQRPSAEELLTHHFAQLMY
# MEKK2wt PB1 HTS – raises or lowers MEK5 binding to wildtype human MEKK2 PB1 domain | Q9Y2U5 | bead flow cytometry, Alexa488-MEK5 binding to MEKK2 WT; actives lie on both sides | binding response (% of control), % at 10 µM | 290,000 tested, 1.1% active | AID 1531; in the data active = binding response below about 67% or above about 130%
# Numbers without * were called inactive; . = no result shown; [ ] = another dose, or the depositor's remark. Compounds with a hit are over-represented: about 2.6% of the library has one in this group of screens.
SMILES,Hep lipid drop,MEKK2mut PB1 HTS,MEKK3 PB1 HTS,MEKK2wt PB1 HTS
O=C(Nc1ccc(C2=NCCN2)cc1)c1ccc(C(=O)Nc2ccc(C3=NCCN3)cc2)c(Cl)c1,-11,31*,72*[inhibitor],149*
COc1ccc(C)cc1NC(=O)C1CCN(C(=O)C2CC(=O)N(c3ccc(C)cc3)C2)CC1 (stereo not drawn),-4,4,102,109
Cc1ccc2c(c1)c(C)c(C)n2CC(O)CN1CCOCC1 (stereo not drawn),4,6,93,-5.0*[inhibitor]
COc1cc(C2CC(=O)Oc3c(C(CCN4CCN(c5ccccc5)CC4)c4ccc(N(C)C)cc4)c(OC)cc(OC)c32)cc(OC)c1OC (stereo not drawn),42,6,112,127
Cc1cccc2sc(N(CCCN(C)C)C(=O)c3ccc(C(=O)c4ccccc4)cc3)nc12,-13,33*,106,168*
OCCCNC(=S)Nc1ccc2nccnc2c1,10,-5,96,91
CC1CCCN(CCCNC(=O)c2cc3c(Cl)nc4ccccc4c3s2)C1 (stereo not drawn),-4,54*,106,189*
Cn1c(NNC(=O)C2CCCCC2)cc(=O)n(C)c1=O,13,-10,97,94
Cc1cc(NC(=O)c2cccc(S(=O)(=O)Nc3cccc(C(=O)O)c3)c2)no1,-12,6,106,107
CCOC(=O)c1ccc(NC(=O)CN2C(=O)CSC2=O)cc1,.,-1,100,95
COc1ccc(C(=O)N[C@H](C(=O)NCc2cccs2)C(C)C)cc1,-17,2,101,105
CCn1c(C)c(C)c2cc(C(=O)NCCCN3CCCCC3)ccc21,-2,31*,103,1.0*
COc1ccc(-c2cc(C)no2)cc1S(=O)(=O)NCC1CCN(Cc2cc(C)ccc2C)CC1,-58,22,101,143*
COc1ccc(C(C)=O)cc1CN(c1ccccc1OC)S(=O)(=O)c1cccs1,-28,-1,100,99
Cc1cccc(NC(=O)CSc2nsc(SCC(=O)Nc3cccc(C)c3)c2C#N)c1,-10,39,105,29*
Cc1c(Br)c([N+](=O)[O-])nn1CC(=O)c1ccccc1,-8,-1,121,105
CCn1nnc2cc(C(=O)NCC(c3ccccc3OC)N(C)C)ccc21 (stereo not drawn),4,3,98,96
OCC[C@@H]1C[C@H](O)[C@@H](O)[C@@]2(OCCCc3ccccc32)O1,-4,-4,105,101
COCCNC(=O)c1ccc(N2CC3CC(C2)c2cccc(=O)n2C3)c(NC(=O)c2ccc(Br)o2)c1 (stereo not drawn),0,2,101,97
C(=N\Nc1nc2ccccc2[nH]1)/c1c[nH]c2ccccc12,15,11,105,155*
CCn1c(C)c(C)c2cc(C(=O)NCCCN3CCCCCC3)ccc21,-18,17,100,136*
O=C1C2CCCCC2C(=O)N1c1ccc(S(=O)(=O)Nc2ncccn2)cc1 (stereo not drawn),-13,5,101,101
CCCN1CNC(=S)N(c2ccc(C(=O)OCC)cc2)C1,-15,-1,92,98
Cc1cccc(N2CCN(C(=O)c3ccc(NC(=O)C4CCCO4)cc3)CC2C)c1 (stereo not drawn),18,-17,0.0*[inhibitor],-1.0*[inhibitor]
CC(=O)c1ccc(N2CCN(C(=O)c3ccc(NC(=O)C4CCCO4)cc3)CC2)cc1 (stereo not drawn),8,-5,81*[inhibitor],87
SMILES,Hep lipid drop,MEKK2mut PB1 HTS,MEKK3 PB1 HTS,MEKK2wt PB1 HTS
Cc1cc(C)c2c(N)c(C(=O)Nc3ncc(C)s3)sc2n1,-9,5,103,102
CCCCNC(=O)c1ccccc1NC(=O)CCC,-5,0,119,109
CCN(CC)S(=O)(=O)c1ccc(C(=O)Nc2cc(C)cc(C)c2)cc1,.,6,106,107
O=[N+]([O-])c1ccccc1N/N=C/c1c[nH]c2ccccc12,.,4,110,111
COc1ccc(N(CC(=O)N2CCOCC2)S(C)(=O)=O)cc1,-2,2,99,107
CCOC(=O)c1cc(S(=O)(=O)N2CCC(C)CC2)cn1C,9,-3,101,98
O=C(NCCCN1CCCCCC1)c1cc2c(=O)oc3ccccc3c2s1,-10,23,106,136*
Cc1cccc(CN2C(=O)/C(=C\c3ccc(C(=O)NCCCN4CCN(C)CC4)cc3)Oc3ccccc32)c1,-34,36*,105,162*
CC(C)NC(=O)/C(=C/c1cn(-c2ccccc2)nc1-c1cccc([N+](=O)[O-])c1)NC(=O)c1ccccc1,0,0,101,105
COc1ccc(N=c2scc(-c3ccc(S(=O)(=O)N4CCOCC4)cc3)n2CCCO)cc1,-22,-36,2.0*[inhibitor],3.0*[inhibitor]
CN(C)CCCNC(=S)NCC(c1ccc(Cl)cc1Cl)c1c[nH]c2ccccc12 (stereo not drawn),-15,73*,110,223*
Cc1cc(-c2csc(N)n2)c(C)n1CCC(C)C,15,-2,101,59*
CC(=O)OCCNc1cc(N2CCN(C)CC2)c2noc3c2c1C(=O)c1ccccc1-3,-2,7,87,94
CC(C)CCn1c(N2CCCC2)nc2c1c(=O)n(C)c(=O)n2C,16,13,109,111
COC(=O)C/C=N/N=C1/NC(=O)/C(=C/C(=O)O)S1,-19,3,96,1.0*
O=C(CCC1CCCC1)N1CCC(N2CCCCCC2)CC1,4,1,99,101
Cc1ccc2cc(C#N)c(N3CCCN(C(=S)NCCCN(C)C)CC3)nc2c1,-33,15,99,117
CN(C)CC(C)(C)CN=Cc1c(O)[nH]c2ccccc12,-3,-4,97,94
Fc1ccc(N2CCN(c3ncnc4c3nnn4Cc3ccccc3Cl)CC2)cc1,.,-3,71*[inhibitor],89
COc1ccccc1CNS(=O)(=O)c1ccc(-c2cnc(C3CC3)o2)cc1,-81,-7,92,94
CCC(OC(=O)c1nsc(Cl)c1Cl)C(=O)NC(C)(C)C (stereo not drawn),22,18,104,12*
COCCN(C(=O)CSc1nncn1-c1ccccc1)c1c(N)n(Cc2ccccc2)c(=O)[nH]c1=O,2,-1,101,99
CCn1c(C)c(C)c2cc(C(=O)NCCCN3CCN(C)CC3)ccc21,-12,12,100,99
CCN(CC)CCNC(=O)c1ccc(NC(=O)c2ccc(Cl)c(S(=O)(=O)Nc3ccccc3OC)c2)cc1,.,12,104,147*
O=c1[nH]c(NNC(=S)NCc2ccccc2)nc2c1C1(CCCCC1)Cc1ccccc1-2,2,-1,100,94
SMILES,Hep lipid drop,MEKK2mut PB1 HTS,MEKK3 PB1 HTS,MEKK2wt PB1 HTS
Cc1ccc(CSc2nnc(CCCCCNC(=O)OC(C)(C)C)o2)cc1,-19,6,97,101
COC(=O)c1ccccc1NC(=O)CN(C)S(=O)(=O)c1cc(C)ccc1OC,35,4,103,103
CCN(CC)c1ccc(N=Cc2c(C)[nH]c3ccccc23)cc1,36,-1,75*[inhibitor],99
CN(C)c1ccccc1C(=O)N1CCCC(C(=O)c2ccc3ccccc3c2)C1 (stereo not drawn),4,0,100,100
CCN(CC)CCN(C(=O)c1cc2ccccc2cc1OC)c1nc2ccc(OC)cc2s1,12,26*,103,148*
CCOc1ccc(NCc2cccn2-c2nnc(N3CCC(C(=O)NCCCN4CCCCC4C)CC3)s2)cc1 (stereo not drawn),0,33*,104,147*
